Compound activity: PubChem, Johns Hopkins Ion Channel Center
Compounds with a hit are over-represented: about 3.7% of the library has one in this group of screens.
KCNQ1 inh: inhibitors of human KCNQ1 channel, primary screen, cell-based, thallium flux, high-throughput. actives 1.3% (n = 310,000). CHO-K1 KCNQ1, FluxOR thallium flux fluorescence; stronger effect = higher value. Potassium voltage-gated channel subfamily KQT member 1 (Homo sapiens), P51787. B-score at 10 µM;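 active means compounds whose thallium flux B-score, printed positive for inhibition, exceeds three library SD while starting fluorescence stays within three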;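 further: channel opened by potassium depolarization with thallium stimulus after 20 min compound exposure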
Kir21 inh: inhibitors of mouse Kir2.1 inward-rectifier potassium channel; AID 1672, 2009; B-score at 10 µM; Inward rectifier potassium channel 2 (Mus musculus), P35561; actives 0.85% (n = 310,000); HEK293-Kir2.1, FluxOR thallium flux fluorescence; stronger effect = lower value;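 active means fluorescence ratio B-score at or below minus 3 SD of library scores, with starting-brightness B-score within 2 SD, cut at about -4.2 in these data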;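 further: channel flux triggered by added potassium and thallium sulfate stimulus; B-score of peak minus minimum fluorescence over baseline after thallium stimulus; more negative B-score means stronger Kir2.1 block with less thallium influx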
KCNK3 block: human KCNK3 channel inhibitors, primary screen, CHO cells, FluxOR thallium flux, B-score. Potassium channel subfamily K member 3 (Homo sapiens), O14649. FluxOR fluorescence; stronger effect = lower value. B-score at 10 µM. actives 0.84% (n = 340,000);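 active means B-score under library mean minus 4 SD, starting fluorescence ratio at most library mean plus 5 SD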;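 further: more negative B-score means stronger inhibition of thallium flux through KCNK3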
KCNQ1 pot: potentiators or activators of KCNQ1 channel, primary screen, cell-based, thallium flux, high-throughput; AID 2648, 2010; actives 0.35% (n = 310,000); Potassium voltage-gated channel subfamily KQT member 1 (Homo sapiens), P51787; B-score at 10 µM; CHO-K1 KCNQ1, thallium flux FluxOR fluorescence; stronger effect = higher value;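 active means fluorescence ratio B-score, a plate-corrected score, at least three library SD, with initial intensity B-score within 5 SD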
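Assay system: CHO-K1 cells stably expressing KCNQ1; Medium: assay buffer with matched DMSO; Also added: K+/Tl+ depolarizing stimulus; Dosing: single dose; Timing: dye 90 min, compound 20 min, room temperature; Measured by: kinetic FluxOR thallium fluorescence, 10-s 1-Hz baseline, 110-s post-stimulus read; Read-out: peak-minus-minimum fluorescence over initial fluorescence, negative-control normalized, B-scored.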
KCNK9 inh: KCNK9 potassium channel inhibitors, primary screen, HEK293 cells, thallium flux; actives 1.2% (n = 310,000); FluxOR thallium flux fluorescence; stronger effect = lower value; AID 488922, 2010; B-score at 10 µM;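 active means ratio B-score over 3 SD below the library mean, with starting fluorescence within 5 SD of its mean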;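 further: negative B-score means less thallium flux so channel inhibition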
hERG rescue: hERG rescue from dofetilide block, primary screen, cell-based, CHO-hERG, FluxOR thallium flux, dofetilide IC70; Voltage-gated inwardly rectifying potassium channel KCNH2 (Homo sapiens), Q12809; dofetilide IC70 present; activation (rescue from dofetilide block), less the hit threshold, % at 10 µM; actives 0.51% (n = 310,000);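 active means activation above the mean of controls blocked by dofetilide plus 5 SD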;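 further: thallium influx through hERG after potassium depolarization seen as dye fluorescence rise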
KCNQ1 block val: KCNQ1 potassium channel inhibitors, confirmation, cell-based, Tl flux, duplicate; shares compounds with KCNQ1 inh; KCNQ1 cell line, FluxOR thallium flux fluorescence; inhibition, % at 10 µM; actives 93% (n = 1,600); AID 588353, 2011;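 active means primary screen active, with duplicate mean exceeding buffer control mean plus 3 SD of buffer wells, cut at about 28% in these data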
CHO KCNQ1 ctr: thallium flux effects in parental CHO cells, counter-screen for KCNQ1 inhibitor project, cell-based, Tl flux; AID 588366, 2011; actives 21% (n = 1,600); fluorescence ratio (Tl flux) at 10 µM; shares compounds with KCNQ1 inh; parental CHO-K1, FluxOR thallium flux fluorescence ratio; stronger effect = lower value; zero means no signal rise above baseline;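 active means mean of duplicate thallium-flux fluorescence ratios in parental host cells more than 5 SD below the buffer control mean, cut at about 0.38 in these data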;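 further: ratio is peak minus minimum fluorescence divided by baseline fluorescence; actives read low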
KCNQ1 ephys val: KCNQ1 channel inhibitors, confirmation, orthogonal assay, cell-based, automated electrophysiology. KCNQ1-CHO cells, automated patch clamp current. actives 20% (n = 490). shares compounds with KCNQ1 inh. calls only at 10 µM;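 active means KCNQ1 current drop exceeding 3 SD of negative control wells, seen in both duplicate runs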;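 further: steady state current during a 2 s step from -80 to +40 mV; negative values mean current inhibition and positive values mean potentiation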
KCNQ2 spec: KCNQ2 channel inhibition, selectivity assay for KCNQ1 inhibitor project, cell-based | inhibition, % at 10 µM | actives 71% (n = 1,600) | KCNQ2 cells, FluxOR thallium flux fluorescence | shares compounds with KCNQ1 inh;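 active means mean percent inhibition of the KCNQ2 thallium signal more than 5 SD above the buffer-only control wells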;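 further: KCNQ2 expressed in CHO cells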
KCNQ1 KCNE1 spec: KCNQ1/KCNE1 channel inhibition, selectivity assay for KCNQ1 inhibitor project, CHO-K1 cells, thallium flux, FluxOR; shares compounds with KCNQ1 inh; FluxOR thallium flux fluorescence; inhibition, % at 10 µM; actives 77% (n = 1,600); AID 652147, 2013;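 active means mean percent inhibition of duplicate wells above the buffer-only control mean plus 3 SD of those controls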
Target sequence (P51787 whole entry, looked up): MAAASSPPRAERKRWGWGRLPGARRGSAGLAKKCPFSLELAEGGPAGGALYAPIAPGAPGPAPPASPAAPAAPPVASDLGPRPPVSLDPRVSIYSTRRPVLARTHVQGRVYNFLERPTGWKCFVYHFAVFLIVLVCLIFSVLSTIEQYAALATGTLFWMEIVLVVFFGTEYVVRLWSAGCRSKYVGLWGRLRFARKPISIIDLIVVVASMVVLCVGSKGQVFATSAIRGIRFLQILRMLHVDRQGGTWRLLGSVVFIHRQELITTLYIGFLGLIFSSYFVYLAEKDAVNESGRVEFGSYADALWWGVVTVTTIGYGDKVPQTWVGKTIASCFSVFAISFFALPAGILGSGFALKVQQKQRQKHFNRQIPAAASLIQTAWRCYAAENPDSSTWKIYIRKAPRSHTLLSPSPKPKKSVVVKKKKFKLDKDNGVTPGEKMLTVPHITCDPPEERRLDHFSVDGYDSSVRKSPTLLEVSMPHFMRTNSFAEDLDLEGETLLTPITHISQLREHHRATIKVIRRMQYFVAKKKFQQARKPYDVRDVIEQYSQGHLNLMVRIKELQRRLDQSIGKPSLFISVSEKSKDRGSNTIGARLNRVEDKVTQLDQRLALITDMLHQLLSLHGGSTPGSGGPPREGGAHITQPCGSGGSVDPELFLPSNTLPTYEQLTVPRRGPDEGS
A number is an active result; 0 = inactive; - = no result shown; + = active, no number.

SMILES	KCNQ1 inh	Kir21 inh	KCNK3 block	KCNQ1 pot	KCNK9 inh	hERG rescue	KCNQ1 block val	CHO KCNQ1 ctr	KCNQ2 spec	KCNQ1 KCNE1 spec	others
CCN1C(=O)CC(N2CCC(c3nc4ccccc4[nH]3)CC2)C1=O (centres undefined)	6	0	0	0	0	0	32	0	0	73%
COc1ccc(S(=O)(=O)N2CCCC(C(=O)NC3CC3)C2)cc1Cl (centres undefined)	0	0	0	0	0	0	-	-	-	-
CCOc1ccc(-c2cc(C(=O)NCCCn3ccnc3)c3ccccc3n2)cc1	6	0	0	0	0	0	26.5	0	85.7%	43.0%
CCn1c(=NC(=O)C2COc3ccccc3O2)sc2c(C)ccc(OC)c21 (centres undefined)	7	0	0	0	-8	0	85	0	110%	121%
Cc1ccnc(SC2CC(=O)N(c3ccc(F)cc3)C2=O)n1 (centres undefined)	0	0	0	0	0	0	-	-	-	-
O=C(NCCCCc1ccccc1)Nc1cccc(F)c1	6	0	0	0	0	0	61.0	0	0	36.0%
Cc1ccc(NC(=O)CS(=O)(=O)c2c[nH]c3ccccc23)c(C)c1	0	0	0	0	0	0	-	-	-	-
O=C(Cn1c(CO)nc2ccccc21)NCCc1ccc(F)cc1	0	0	0	0	0	0	-	-	-	-
Cc1cccc(NC(=S)NCCSc2ccc(Cl)cc2)c1	8	0	0	0	0	0	82.0	0	60.3%	95.5%
Cc1ccccc1OCCCCn1cnc2ccccc21	9	0	0	0	0	0	136	0	100%	59%	KCNQ1 ephys val=0
COc1ccc(NC(=O)c2sc(SCc3ccccc3)nc2N)cc1	0	0	0	0	0	0	-	-	-	-
Fc1cccc(NC(=S)NCCc2ccccc2)c1	7	0	0	0	0	0	52.5	0	62.3%	0
CS(=O)(=O)N1CCN=C1SCc1ccc([N+](=O)[O-])cc1	0	0	0	0	0	0	-	-	-	-
COC(=O)c1ccc(C)cc1	-	-	0	-	-	-	-	-	-	-
C/C(NC(=O)c1cccs1)=C1\C(=O)C[C@@H]2[C@H]1C2(C)C	0	0	0	0	0	0	-	-	-	-
O=C(Nc1ccc(O)c2c(=O)cc(-c3ccccc3Cl)oc12)c1ccccc1Cl	0	0	0	0	0	0	-	-	-	-
CCc1cc(Br)ccc1NC(=S)NCCc1ccccc1	6	-7.87	0	0	0	0	65.0	0	59.0%	70.0%
CCOC(=O)CC1CCCCN1C(=O)c1cc(COc2cccc3cnccc23)on1 (centres undefined)	11	0	0	0	0	0	136	0	92%	58%	KCNQ1 ephys val=0
